# PDI inh: inhibitors of human PDI, primary screen, biochemical, turbidity, single point, plate reader; Protein disulfide-isomerase (Homo sapiens), P07237; PDI insulin aggregation turbidity, A650, 90 min; inhibition, % at 10 µM; 350,000 compounds, 0.052% hits; AID 588391, 2011;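 active = mean inhibition across replicates of 30% or more, whatever share of single replicates reach that level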
# GSIS activator: GLuc luminescence reporter in INS-1E cells, primary screen for activators of glucose-dependent secretion of insulin | INS-1E GLuc reporter insulin secretion, 2-3 h | activation, % at 16.6 µM | 370,000 compounds, 0.61% hits;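 active = lowest replicate activation of at least 40%, so every replicate reaches that level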;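 note: 0% = median of neutral control wells and 100% = median of IBMX positive control wells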
# S100A4 MyoIIA: inhibitors of S100A4-myosin IIA peptide binding, primary screen, biochemical, fluorescence polarization, TAMRA-MyoIIA peptide; Protein S100-A4 (Homo sapiens), P26447; inhibition, % at 10.7 µM; 360,000 compounds, 0.14% hits;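 active = mean inhibition of at least 70% across replicates, with every replicate also reaching that level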
# Target sequence (P26447 whole entry, looked up): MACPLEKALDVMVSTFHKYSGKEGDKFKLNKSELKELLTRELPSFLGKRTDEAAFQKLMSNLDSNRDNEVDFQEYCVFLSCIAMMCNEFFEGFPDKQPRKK
#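 assay system = human S100A4 monomer with TAMRA-labelled myosin IIA peptide | also added = labelled myosin peptide probe, 5 nM | incubation = 5 min between mix addition and reading | control set = DMSO and TFP controls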
# ERp5 inh: inhibitors of ERp5-driven insulin aggregation, primary screen, biochemical, turbidity, absorbance 650 nm, single point; Protein disulfide-isomerase A6 (Homo sapiens), Q15084; AID 651711, 2012; 350,000 compounds, 0.05% hits; inhibition, % at 9.99 µM; 90 min;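 active = mean replicate inhibition above about 25%, with every replicate also reaching it, limit read from the data, passing the limit was not always enough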
# Target sequence (Q15084 whole entry, looked up): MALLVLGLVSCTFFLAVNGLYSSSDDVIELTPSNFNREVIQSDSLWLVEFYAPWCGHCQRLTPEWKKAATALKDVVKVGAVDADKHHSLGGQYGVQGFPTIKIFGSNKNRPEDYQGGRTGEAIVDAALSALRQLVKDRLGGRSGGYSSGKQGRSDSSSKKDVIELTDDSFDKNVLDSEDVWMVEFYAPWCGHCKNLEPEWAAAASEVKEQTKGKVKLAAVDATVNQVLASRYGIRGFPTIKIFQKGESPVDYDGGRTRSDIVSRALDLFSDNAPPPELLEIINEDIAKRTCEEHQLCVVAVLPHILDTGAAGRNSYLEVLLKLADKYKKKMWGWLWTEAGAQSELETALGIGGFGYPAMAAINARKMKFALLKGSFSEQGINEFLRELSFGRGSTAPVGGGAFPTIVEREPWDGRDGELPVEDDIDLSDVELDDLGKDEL
# SIRT5 block: SIRT5 desuccinylase inhibitors, primary screen, biochemical, fluorescence imaging, single point, set 5; Purified SirT5, succinyl-peptide AMC, trypsin-coupled fluorescence; inhibition, % at 15 µM; 330,000 compounds, 1.1% hits; in the data active = inhibition above about 15%
# Active calls of the source: *; . = no result shown. Compounds with a hit are over-represented: about 1.5% of the library has one in this group of screens.
SMILES,PDI inh,GSIS activator,S100A4 MyoIIA,ERp5 inh,SIRT5 block
CC/C(O)=C1\C(=O)CC(C)(C)CC1=Nc1ccccc1C,-8,73*,.,.,.
O=C(C[C@@H]1C[C@H]2c3cc(NC(=O)Cc4ccncc4)ccc3O[C@H]2[C@H](CO)O1)NCCN1CCCCC1,.,13,1,2,-2
Cc1ccc(NCc2nnc(SCC(=O)Nc3ncc(C)s3)n2Cc2ccco2)c(C)c1,11,156*,.,.,.
Cc1nc(CN2CCN(C(=O)NC3(c4ccccc4)CC3)CC2)cs1,1,3,.,.,.
COc1ccc(S(=O)(=O)N(C)C[C@H]2OCCCC[C@@H](C)Oc3ccc(NC(=O)Nc4ccc(F)cc4)cc3C(=O)N([C@@H](C)CO)C[C@H]2C)cc1,.,-10,-6,4,17*
COc1ccc(NC(=O)N(C)C[C@H]2Oc3cc(C#CCN(C)C)ccc3S(=O)(=O)N([C@@H](C)CO)C[C@H]2C)cc1,.,2,-25,-6,-4
CCC(=O)Nc1ccc2c(c1)C(=O)N(C)[C@H]1CC[C@H](CC(=O)NCCOC)O[C@H]1CO2,.,-5,5,-1,-4
CC(C)NC(=O)OC[C@H]1O[C@H](C#Cc2ccc(C(C)(C)C)cc2)C=C[C@H]1O,.,64*,-2,-2,.
CC1(C)SC2c3ccccc3C(=O)N2[C@@H]1C(=O)NC1CCCC1 (stereo partly drawn),4,-5,4,4,-2
COC(=O)[C@@H]1[C@@H](CO)[C@@H]2Cn3c(ccc(-c4cccc(OC)c4)c3=O)[C@@H]2N1Cc1nccs1,.,-8,9,-1,-23
O=C(c1ccccc1)c1coc2ccc(O)c(Cl)c12,12,-5,7,5,22*
CCOC(=O)CC1C(=O)NCCN1C1CCCC1 (stereo not drawn),1,-3,2,5,20*
O=C(C[C@@H]1CC[C@@H]2[C@H](COC[C@H](O)CN2C(=O)c2cccnc2)O1)NCc1ccc(Cl)cc1,.,16,94*,-1,10
O=C(CN1C(=O)NC2(CCCCC2)C1=O)Nc1cc(C(F)(F)F)ccc1N1CCCCC1,2,-25,7,1,-2
Cc1ccc2oc(-c3cccc(NC(=O)Cc4cccs4)c3)nc2c1,0,65*,.,.,.
CCOc1ccc(/C=C2/Sc3ccc(C(=O)NCC4CCCO4)cc3N(C)C2=O)cc1OC (stereo not drawn),5,40*,-1,4,1
C[C@H](NC(=O)C[C@H]1C=C[C@H](NC(=O)CN2CCOCC2)[C@@H](CO)O1)c1ccccc1,.,6,8,5,2
CCNC(=O)C[C@H]1CC[C@H]2[C@@H](COc3ccc(NS(=O)(=O)c4ccccc4C)cc3C(=O)N2C)O1,.,4,-9,18,18*
CC=Cc1ccc2n(c1=O)C[C@@H]1[C@@H](CO)[C@H](C(=O)NCc3ccc(F)cc3)[C@H]2N1CCC (mixture of isomers),.,-7,-65,-3,0
CCOC(=O)c1cnc2ccc(OCC)cc2c1N1CCN(c2ccccc2)CC1,-5,71*,.,.,.
O=C(Nc1ncn[nH]1)c1ccc(Cl)cc1Cl,1,-1,3,1,-3
Cc1ccc(-c2ccc3c(c2)O[C@@H](CN(C)Cc2ccccn2)[C@H](C)CN([C@@H](C)CO)S3(=O)=O)cc1,.,-24,-7,-1,19*
Cc1ccc(S(=O)(=O)N(C)C[C@@H]2OCCCC[C@H](C)Oc3ccc(NS(=O)(=O)c4ccc(Cl)cc4)cc3C(=O)N([C@H](C)CO)C[C@@H]2C)cc1,.,-35,-7,0,19*
C[C@H]1CN([C@@H](C)CO)C(=O)Cc2cc(NC(=O)c3ccncc3)ccc2O[C@@H]1CN(C)Cc1ccc(Cl)c(Cl)c1,.,-7,-11,-5,0
C[C@H](CO)N1C[C@H](C)[C@H](CN(C)Cc2ccc3c(c2)OCO3)Oc2cc(-c3cccc(C(=O)N(C)C)c3)ccc2S1(=O)=O,.,-15,-6,0,5
SMILES,PDI inh,GSIS activator,S100A4 MyoIIA,ERp5 inh,SIRT5 block
CO[C@H]1CN(C)C(=O)c2cc(NC(C)=O)ccc2OC[C@H](C)N(S(=O)(=O)c2cn(C)cn2)C[C@H]1C,.,8,-3,4,24*
CO[C@H]1CN(C)C(=O)c2ccc(NC(=O)C3CCCCC3)cc2OC[C@@H](C)N(Cc2nccs2)C[C@@H]1C,.,-11,130*,1,5
C[C@H](NC(=O)[C@@H]1CCCN1C(=O)[C@@H]1CCCN1C(=O)OC(C)(C)C)c1ccccc1,.,7,5,-5,16*
O=c1c(OC2OC(CO)C(O)C(O)C2O)c(-c2ccc(O)c(O)c2)oc2cc(O)cc(O)c12 (stereo not drawn),54*,-3,1,2,.
Cc1cc(C)n(CC(C)NC(=O)CCc2nnc(CCc3ccccc3)o2)n1 (stereo not drawn),-5,16,-6,-1,-5
CCc1csc(N2[C@H](CO)[C@@H](c3ccc(-c4ccc(F)cc4)cc3)[C@@H]2C#N)n1,.,2,1,3,6
COc1ccccc1NC(=O)N[C@H]1C=C[C@H](CC(=O)N2CCC(Cc3ccccc3)CC2)O[C@@H]1CO,.,-5,103*,1,-35
CCSc1nc2sc3c(c2c(=O)n1CC)CC(C)(C)OC3,6,.,.,.,.
Cc1ccc(-c2csc3nc(CN(C)Cc4ccccc4)[nH]c(=O)c23)cc1,1,1,-12,-1,0
COc1ccc(CCN2C(=O)C=CC2=O)cc1OC,1,205*,-1,2,3
CCC(=O)N1[C@H](CO)[C@@H](c2ccccc2)C12CN(C(=O)Nc1ccccc1F)C2,.,4,-3,0,2
O=C([C@@H]1CC=C[C@@H]2CCN(C3CCCCC3)C(=O)[C@@H]21)N1CCN(c2ccccc2)CC1,-4,-28,-2,1,.
O=C(N/N=C/c1ccncc1)c1cc(-c2ccc(Br)s2)[nH]n1,-3,43*,0,1,-3
CCCc1cn(CC[C@H]2CC[C@@H](NC(=O)C3CCCC3)[C@H](CO)O2)nn1,.,-1,5,0,3
O=C(O)c1ccc(N2C(=O)/C(=C/C=C/c3ccccc3)SC2=S)cc1,-2,25,-10,1,5
CC(NC(=O)COC(=O)c1ccccc1O)c1ccccc1 (stereo not drawn),-1,13,-2,3,-3
COc1ccc2oc(-c3ccc(NC(=O)c4ccc(N5CCOCC5)c([N+](=O)[O-])c4)cc3)nc2c1,-18,109*,.,.,.
N#CC(C(=O)c1ccco1)c1ccccn1 (stereo not drawn),-3,43*,.,.,.
Cc1cccc(NC(=O)CSc2ccc(-c3ccc4c(c3)OCO4)nn2)c1C,6,94*,.,.,.

# Screening results deposited in PubChem by Broad Institute.
